Sequences and labels used below:
B1: tRNA (parent)
chain: GUUCCGUUGGCGUAAUGGUAACGCGUCUCCCUCCUAAGGAGAAGACUGCGGGUUCGAGUCCCGUACGGAACG

Fewer inactive variants are shown than the library holds.

This data set covers variants of B1. Briefly: yeast fitness relative to wild type (ratio to wild type); higher = fitter; tRNA-Arg(CCU), competitive growth, 37 C, YPD. A digest of the protocol: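 For this measurement, the tRNA-Arg(CCU) gene was varied by chemical synthesis at a 3% per-site mutation rate across 69 sites, and each variant was placed at the native genomic locus in Saccharomyces cerevisiae. The pooled strains went through a 24-hour competition in YPD at 37°C in six parallel replicates, with amplicons from start and end populations read by 100-nucleotide paired-end sequencing. Darwinian fitness relative to wild type followed from the change in each genotype's frequency. Genotypes needed ≥ 100 starting reads, and estimates < 0.5 were set to 0.5.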
Regarding A21G C31U U35C A40G A65U, the yeast fitness was not above 0.5.

For A21C C22G A57G, the yeast fitness is not above 0.5.

In the case of A21C C27U G63A A65G, the yeast fitness is 0.505.

For the variant A21C G39C A42U G48C, the yeast fitness was not above 0.5.

For the variant A21C U28A C55G A57U G67A, the yeast fitness was not above 0.5.

Consider A21G C31G G63A, for which the yeast fitness came out at 0.774.

A21G C27A G39C C55U A65C: the yeast fitness is not above 0.5.

For the variant A21G A36G U53A A57U A65U, the yeast fitness is not above 0.5.

For the variant A21C C22U C46U G48A G56A C60A C62A, the yeast fitness is not above 0.5.

On to A21C G38C G63C A70U, for which the yeast fitness was not above 0.5.

For A21C C34G A43U, the yeast fitness was not above 0.5.

As for A21G C30U, the yeast fitness came out at 0.97.

Regarding A21G C30G, the yeast fitness turned out to be 0.784.

Turning to A21G C31U G52C G68A, the yeast fitness was not above 0.5.

For A21C C27U A57U C62G C66U, the yeast fitness was not above 0.5.

Consider A21C G23U U59G, for which the yeast fitness was not above 0.5.

Regarding A21C G39A G52C C62U, the yeast fitness was not above 0.5.

As to A21G, the yeast fitness stood at 1.

Take A21C U28A C31G: the yeast fitness is not above 0.5.

On to A21C C31A C33G C46A, for which the yeast fitness is not above 0.5.

Regarding A21C G25C A57G, the yeast fitness stood at 0.516.

Take A21C C29G U59C: the yeast fitness was not above 0.5.

For A21G A57U, the yeast fitness was 0.97.

As for A21G A57G, the yeast fitness was found to be 0.875.

A21C G56A A57G C66U: the yeast fitness was not above 0.5.

Regarding A21C G41C, the yeast fitness is 0.695.

Turning to A21G C22G U35G A36C, the yeast fitness was determined as 0.746.

Consider A21G A37C G38A A65U G68C, for which the yeast fitness was not above 0.5.

Turning to A21C C49U A69U, the yeast fitness worked out at 0.61.

As for A21G A45G, the yeast fitness worked out at 0.91.

As to A21G A45U, the yeast fitness came to 0.902.

A21G A45C: the yeast fitness worked out at 0.89.

As for A21G C22A G56A, the yeast fitness came to 0.763.

For A21G C22U C24G G25C U32A C34U G39C A45G, the yeast fitness was not above 0.5.

Take A21C C34G: the yeast fitness is 0.577.

As for A21C U28G C66U, the yeast fitness was not above 0.5.

For the variant A21C U26A C46U C55U, the yeast fitness came to 0.608.

As to A21G A42U C49U G67A, the yeast fitness was not above 0.5.

As for A21G A43C C60G G68C, the yeast fitness is not above 0.5.

A21G C29G A65U G67U: the yeast fitness is not above 0.5.

In the case of A21G C29U G38A C62U G67C, the yeast fitness came to 0.629.

Consider A21G C22U A45C, for which the yeast fitness is 0.539.

For A21G C29A, the yeast fitness was 0.693.

In the case of A21G C29G, the yeast fitness worked out at 0.625.

As for A21C C22G A42C U47A U64C, the yeast fitness was not above 0.5.

As to A21G C22G C29G, the yeast fitness is not above 0.5.

With A21C C24U A37C G39A C49G, the yeast fitness was not above 0.5.

On to A21C C27U G68U, for which the yeast fitness turned out to be 0.633.

A21C C55A A57U: the yeast fitness was found to be 0.535.

With A21C C29G A36G C46U G58A, the yeast fitness is 0.535.

For A21C C29U A57C A69U, the yeast fitness was not above 0.5.

A21G C31G: the yeast fitness worked out at 1.05.

In the case of A21C G25C U26G A70C, the yeast fitness was not above 0.5.

A21C C30G C55G A70G: the yeast fitness came to 0.532.

With A21G C22U C60A, the yeast fitness is not above 0.5.

Regarding A21C C29U C31G, the yeast fitness was not above 0.5.

On to A21C C24G G25C G44A C55G G56A, for which the yeast fitness is not above 0.5.

As to A21C U32A C34A G38A A45U, the yeast fitness is not above 0.5.

For the variant A21C A69U, the yeast fitness was found to be 0.827.

As to A21C U64G A69G, the yeast fitness is 0.504.

As to A21C C33U C55U A57C C61A, the yeast fitness is not above 0.5.

As for A21G C29U A45U, the yeast fitness was 0.86.

A21G C29U G41C A42G U53G A57C: the yeast fitness is not above 0.5.

With A21G C31U U35C C61U C66U, the yeast fitness is not above 0.5.

On to A21C C34G C46A, for which the yeast fitness was not above 0.5.

Consider A21C C34G C46U, for which the yeast fitness is not above 0.5.

Regarding A21C A57C C62A, the yeast fitness is not above 0.5.

As for A21C C24U A36C, the yeast fitness stood at 0.592.

With A21C C30G A45G C66A, the yeast fitness is not above 0.5.

Take A21G A43C C60G A69U: the yeast fitness was not above 0.5.

As for A21G A37G G39C C62U, the yeast fitness is not above 0.5.

For the variant A21G A45G G67A, the yeast fitness was determined as 1.

Turning to A21C U59A, the yeast fitness was 0.791.

On to A21G A42U G68C, for which the yeast fitness came to 0.539.

Consider A21C C22G G38C A57C A65U, for which the yeast fitness was not above 0.5.

On to A21C U28A G38A U59C G67A, for which the yeast fitness was not above 0.5.

A21C C31A A65C: the yeast fitness was not above 0.5.

Turning to A21G A69C, the yeast fitness amounted to 0.932.

A21G C24U G44C: the yeast fitness turned out to be 0.583.

As to A21G C27A A37U G50A, the yeast fitness was determined as 0.531.

For A21G A42C G52A, the yeast fitness is 0.637.

Take A21C U32C C46G C49G: the yeast fitness worked out at 0.529.

In the case of A21C G39A C49A, the yeast fitness is not above 0.5.

As to A21C G63A, the yeast fitness stood at 0.88.

A21G C27A A37U G50A C66U: the yeast fitness is not above 0.5.

With A21G C30A C33G U47C U59A C66U, the yeast fitness is not above 0.5.

Regarding A21G C30G G67U, the yeast fitness is not above 0.5.

For A21G A45U A69U, the yeast fitness came to 1.07.

In the case of A21C C31A U32G A40G, the yeast fitness was not above 0.5.

With A21G C22U A70U, the yeast fitness turned out to be 0.619.

Regarding A21C U28A A40U C62G C66G, the yeast fitness is not above 0.5.

A21G C22A C55A G67C: the yeast fitness was not above 0.5.

Regarding A21G C22A, the yeast fitness is 0.834.

Regarding A21G C22U, the yeast fitness was 0.683.

A21C C27U G41A: the yeast fitness worked out at 0.966.

A21G A36U A45U C49U U64A A70U: the yeast fitness was not above 0.5.

With A21C U32A C34U, the yeast fitness is not above 0.5.

For the variant A21G A42U, the yeast fitness came to 0.839.

A21G A42C: the yeast fitness was determined as 0.96.

With A21C C24A G39A G56C A69U, the yeast fitness was not above 0.5.

On to A21C U54G C55G, for which the yeast fitness was determined as 0.585.

As for A21C U35C A65G, the yeast fitness came out at 0.583.

As to A21C C34U G56A, the yeast fitness was determined as 0.551.

As for A21C C27U A45G, the yeast fitness came to 0.584.

On to A21G A36G, for which the yeast fitness was 0.954.

In the case of A21C G25C U26G U59A A70C, the yeast fitness was 0.559.

In the case of A21C C30A A43G C61U, the yeast fitness is not above 0.5.

In the case of A21C C33U C61A, the yeast fitness was found to be 0.593.

On to A21G A45G A65C, for which the yeast fitness is 0.977.

For A21C G52C, the yeast fitness was determined as 0.511.

As to A21C G52A, the yeast fitness amounted to 0.636.

For the variant A21C C61U, the yeast fitness is 0.679.

Consider A21C C24A U54A A70C, for which the yeast fitness was not above 0.5.

Turning to A21G C22U C66U G68C, the yeast fitness is not above 0.5.

Turning to A21C G38C G44C, the yeast fitness is 0.544.

Take A21G A40C A42C C66A: the yeast fitness is not above 0.5.

Take A21G C22U G63C A69C: the yeast fitness was determined as 0.524.

Regarding A21C C33A C61U, the yeast fitness is not above 0.5.

In the case of A21C C34G G41C G67C, the yeast fitness turned out to be 0.653.

On to A21C U26G C34U A40G G51A, for which the yeast fitness stood at 0.529.

Regarding A21C C29U C31G A43U A65C, the yeast fitness is not above 0.5.

In the case of A21C C27A A45U U47G, the yeast fitness was not above 0.5.

In the case of A21C C55G A57U G67A, the yeast fitness was not above 0.5.

As to A21C G44A U47C, the yeast fitness is 0.51.

In the case of A21G A40G A70U, the yeast fitness was determined as 0.609.

On to A21G A36G G51A A69C, for which the yeast fitness is not above 0.5.

For the variant A21C U32C C46U C66U, the yeast fitness was determined as 0.585.

With A21G C22U A36G U53C A57C A69U, the yeast fitness was not above 0.5.

Regarding A21C C27U C61U G68A, the yeast fitness is not above 0.5.

Regarding A21C G58C C60U C66G, the yeast fitness was not above 0.5.

As for A21C C27U G50A, the yeast fitness came out at 0.571.

Turning to A21C U32A C46A, the yeast fitness turned out to be 0.744.

Turning to A21C C27A C49G A69C, the yeast fitness is not above 0.5.

For A21G A42U A57U C62U, the yeast fitness is not above 0.5.

On to A21C C27A A37G A45C, for which the yeast fitness came to 0.529.

On to A21G C27A A36U A40G, for which the yeast fitness came out at 0.587.

Take A21C G23A C49A: the yeast fitness is not above 0.5.

Regarding A21G C27G G67A, the yeast fitness was not above 0.5.

As to A21C G52C G67C, the yeast fitness is not above 0.5.

Turning to A21G C30G U54G A65G G68U A70C, the yeast fitness was not above 0.5.

With A21G A40C A42U C46U C49U G51A A69C, the yeast fitness was 0.596.

Regarding A21C C31U G38A G39C C49G, the yeast fitness was not above 0.5.

Consider A21G C24G C31G A43U, for which the yeast fitness is not above 0.5.

Consider A21G C22U G41C, for which the yeast fitness was found to be 0.66.

With A21C A70U, the yeast fitness was determined as 0.894.

As to A21C A70G, the yeast fitness was 0.861.

Consider A21C A57U, for which the yeast fitness was 0.752.

Turning to A21G A42C G67A, the yeast fitness stood at 0.662.

With A21G C27U A37U A45U C62G, the yeast fitness was not above 0.5.

A21G C27G C49U: the yeast fitness was 0.557.

Take A21C G48C G56C: the yeast fitness was not above 0.5.

On to A21G A43U C61A, for which the yeast fitness is not above 0.5.

On to A21C A57U C60U C62U C66U, for which the yeast fitness was found to be 0.612.

A21C C29A G52C: the yeast fitness amounted to 0.566.

Turning to A21G C31G A69C, the yeast fitness was 0.755.

Take A21G A42G C66G: the yeast fitness is not above 0.5.

Regarding A21C U32A C46A U64A A65C, the yeast fitness was not above 0.5.

As for A21G A42C C66A, the yeast fitness was not above 0.5.

Consider A21C U32G, for which the yeast fitness was 0.617.

With A21G C22U G67A, the yeast fitness amounted to 0.575.

With A21G C27A C34G G38A G63C, the yeast fitness is not above 0.5.

Turning to A21G C24U C33U, the yeast fitness is not above 0.5.

As to A21C G51A, the yeast fitness was determined as 0.658.

For the variant A21C G51C, the yeast fitness was found to be 0.528.

As to A21G A42C C61U, the yeast fitness is 0.659.

For the variant A21C U54C, the yeast fitness was 0.845.

Consider A21C U54A, for which the yeast fitness stood at 0.552.

The values are drawn from the RNAGym collection of RNA variant scans (doi:10.1126/science.aae0568).
